Measurements as given in ChEMBL document CHEMBL1649179, “Pharmacokinetics of LB80331 and LB80317 following oral administration of LB80380, a new antiviral agent for chronic hepatitis B (CHB), in healthy adult subjects, CHB patients, and mice” (Antimicrob Agents Chemother, 2009).

Columns and labels:
Homo sapiens [1] = assay: AUC (0 to 24 hrs) in chronic hepatitis B virus infected patient assessed as (1-((2-amino-6-hydroxy-9H-purin-9-yl)methyl)cyclopropoxy)me at 30 mg, po qd for 4 weeks by LC-MS analysis; format: ADME, organism-based, Plasma; set-up: time < 24 hr, dose 30 mg, route oral; conditions: in vivo
Summary of the method: (§1)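 CHB patients (HBsAg/HBeAg positive), six per cohort, oral once daily for 4 weeks. Plasma sampled at steady state (weeks 2–4), predose and at 0.5, 1, 2, 3, 4, 6, 8 and 24 h postdose. Analysis by validated LC-MS/MS after protein-precipitation extraction with a stable-isotope internal standard; LLOQ 10 ng/ml for LB80317. Noncompartmental analysis gives Cmax, AUC0-24 and terminal t1/2.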

Homo sapiens [2] = assay: Cmax in chronic hepatitis B virus infected patient assessed as (1-((2-amino-6-hydroxy-9H-purin-9-yl)methyl)cyclopropoxy)me at 30 mg, po qd for 4 weeks by LC-MS analysis; format: ADME, organism-based; set-up: dose 30 mg, route oral; conditions: in vivo, 672 h; summary of the method: as §1
Homo sapiens [3] = assay: Tmax in chronic hepatitis B virus infected patient assessed as (1-((2-amino-6-hydroxy-9H-purin-9-yl)methyl)cyclopropoxy)me at 30 mg, po qd for 4 weeks by LC-MS analysis; format: ADME, organism-based; conditions: in vivo, 672 h
Summary of the method: (§2)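 Daily oral LB80380 was given to CHB patients over 4 weeks. Blood was drawn on day 1 and at steady state (weeks 2–4), predose and 0.5–24 h postdose. Plasma LB80331 (LLOQ 5 ng/ml) and LB80317 (LLOQ 10 ng/ml) were measured by LC-MS/MS after protein-precipitation extraction. Tmax was taken by noncompartmental analysis.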

Homo sapiens [4] = assay: Half life in chronic hepatitis B virus infected patient assessed as (1-((2-amino-6-hydroxy-9H-purin-9-yl)methyl)cyclopropoxy)me at 30 mg, po qd for 4 weeks by LC-MS analysis; format: ADME, organism-based; conditions: in vivo, 672 h; summary of the method: as §1
Homo sapiens [5] = assay: AUC (0 to 24 hrs) in chronic hepatitis B virus infected patient assessed as (1-((2-amino-6-hydroxy-9H-purin-9-yl)methyl)cyclopropoxy)me at 60 mg, po qd for 4 weeks by LC-MS analysis; format: ADME, organism-based, Plasma; set-up: time < 24 hr, dose 60 mg, route oral; conditions: in vivo; summary of the method: as §1
Homo sapiens [6] = assay: Cmax in chronic hepatitis B virus infected patient assessed as (1-((2-amino-6-hydroxy-9H-purin-9-yl)methyl)cyclopropoxy)me at 60 mg, po qd for 4 weeks by LC-MS analysis; format: ADME, organism-based; set-up: dose 60 mg, route oral; conditions: in vivo, 672 h; summary of the method: as §1
Homo sapiens [7] = assay: Tmax in chronic hepatitis B virus infected patient assessed as (1-((2-amino-6-hydroxy-9H-purin-9-yl)methyl)cyclopropoxy)me at 60 mg, po qd for 4 weeks by LC-MS analysis; format: ADME, organism-based; conditions: in vivo, 672 h; summary of the method: as §2
Homo sapiens [8] = assay: Half life in chronic hepatitis B virus infected patient assessed as (1-((2-amino-6-hydroxy-9H-purin-9-yl)methyl)cyclopropoxy)me at 60 mg, po qd for 4 weeks by LC-MS analysis; format: ADME, organism-based; conditions: in vivo, 672 h; summary of the method: as §1
Homo sapiens [9] = assay: AUC (0 to 24 hrs) in chronic hepatitis B virus infected patient assessed as (1-((2-amino-6-hydroxy-9H-purin-9-yl)methyl)cyclopropoxy)me at 120 mg, po qd for 4 weeks by LC-MS analysis; format: ADME, organism-based, Plasma; set-up: dose 120 mg, time < 24 hr, route oral; conditions: in vivo; summary of the method: as §1
Homo sapiens [10] = assay: Cmax in chronic hepatitis B virus infected patient assessed as (1-((2-amino-6-hydroxy-9H-purin-9-yl)methyl)cyclopropoxy)me at 120 mg, po qd for 4 weeks by LC-MS analysis; format: ADME, organism-based; set-up: dose 120 mg, route oral; conditions: in vivo, 672 h; summary of the method: as §1
Homo sapiens [11] = assay: Tmax in chronic hepatitis B virus infected patient assessed as (1-((2-amino-6-hydroxy-9H-purin-9-yl)methyl)cyclopropoxy)me at 120 mg, po qd for 4 weeks by LC-MS analysis; format: ADME, organism-based; conditions: in vivo, 672 h; summary of the method: as §2
Homo sapiens [12] = assay: Half life in chronic hepatitis B virus infected patient assessed as (1-((2-amino-6-hydroxy-9H-purin-9-yl)methyl)cyclopropoxy)me at 120 mg, po qd for 4 weeks by LC-MS analysis; format: ADME, organism-based; conditions: in vivo, 672 h; summary of the method: as §1
Homo sapiens [13] = assay: AUC (0 to 24 hrs) in chronic hepatitis B virus infected patient assessed as (1-((2-amino-6-hydroxy-9H-purin-9-yl)methyl)cyclopropoxy)me at 240 mg, po qd for 4 weeks by LC-MS analysis; format: ADME, organism-based, Plasma; set-up: time < 24 hr, dose 240 mg, route oral; conditions: in vivo; summary of the method: as §1
Homo sapiens [14] = assay: Cmax in chronic hepatitis B virus infected patient assessed as (1-((2-amino-6-hydroxy-9H-purin-9-yl)methyl)cyclopropoxy)me at 240 mg, po qd for 4 weeks by LC-MS analysis; format: ADME, organism-based; set-up: dose 240 mg, route oral; conditions: in vivo, 672 h; summary of the method: as §1
Homo sapiens [15] = assay: Tmax in chronic hepatitis B virus infected patient assessed as (1-((2-amino-6-hydroxy-9H-purin-9-yl)methyl)cyclopropoxy)me at 240 mg, po qd for 4 weeks by LC-MS analysis; format: ADME, organism-based; conditions: in vivo, 672 h; summary of the method: as §2
Homo sapiens [16] = assay: Half life in chronic hepatitis B virus infected patient assessed as (1-((2-amino-6-hydroxy-9H-purin-9-yl)methyl)cyclopropoxy)me at 240 mg, po qd for 4 weeks by LC-MS analysis; format: ADME, organism-based; conditions: in vivo, 672 h; summary of the method: as §1
Plasma [17] = assay: Tmax in CD-1 mouse plasma assessed as (1-((2-amino-6-hydroxy-9H-purin-9-yl)methyl)cyclopropoxy)me at 30 mg/kg, po administered as single dose by LC-MS analysis; format: ADME, organism-based; set-up: dose 30 mg/kg, route oral; conditions: in vivo
Summary of the method: (§3)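 Male CD-1 mice received 30 mg/kg orally in 100% PEG 400. Plasma and snap-frozen liver were taken from 3 mice per time point at 1, 2, 4, 6, 10, 24 and 36 h. Samples were extracted with perchloric acid and neutralized with ammonium bicarbonate. Free LB80331/LB80317 was measured directly by LC-MS/MS; total, including di- and triphosphates, was measured after calf intestinal phosphatase treatment.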

Plasma [18] = assay: Cmax in CD-1 mouse plasma assessed as (1-((2-amino-6-hydroxy-9H-purin-9-yl)methyl)cyclopropoxy)me at 30 mg/kg, po administered as single dose by LC-MS analysis; format: ADME, organism-based; set-up: dose 30 mg/kg, route oral; conditions: in vivo
Summary of the method: (§4)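 Male CD-1 mice given a single oral dose in 100% PEG 400. Samples extracted with perchloric acid and neutralized with ammonium bicarbonate. One aliquot assayed for the free analyte; the other treated with calf intestinal phosphatase to give the total including di-/triphosphates. Analysis by LC-MS/MS.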

Plasma [19] = assay: AUC (0 to 36 hrs) in CD-1 mouse plasma assessed as (1-((2-amino-6-hydroxy-9H-purin-9-yl)methyl)cyclopropoxy)me at 30 mg/kg, po administered as single dose by LC-MS analysis; format: ADME, organism-based; set-up: time < 36 hr, dose 30 mg/kg, route oral; conditions: in vivo; summary of the method: as §4
Plasma [20] = assay: AUC (0 to infinity) in CD-1 mouse plasma assessed as (1-((2-amino-6-hydroxy-9H-purin-9-yl)methyl)cyclopropoxy)me at 30 mg/kg, po administered as single dose by LC-MS analysis; format: ADME, organism-based; set-up: time infinity, dose 30 mg/kg, route oral; conditions: in vivo; summary of the method: as §4
Plasma [21] = assay: Half life in CD-1 mouse plasma assessed as (1-((2-amino-6-hydroxy-9H-purin-9-yl)methyl)cyclopropoxy)me at 30 mg/kg, po administered as single dose by LC-MS analysis; format: ADME, organism-based; set-up: dose 30 mg/kg, route oral; conditions: in vivo; summary of the method: as §4
Liver [22] = assay: Tmax in CD-1 mouse liver assessed as (1-((2-amino-6-hydroxy-9H-purin-9-yl)methyl)cyclopropoxy)me at 30 mg/kg, po administered as single dose by LC-MS analysis; format: ADME, organism-based; set-up: dose 30 mg/kg, route oral; conditions: in vivo; summary of the method: as §3
Liver [23] = assay: Cmax in CD-1 mouse liver assessed as (1-((2-amino-6-hydroxy-9H-purin-9-yl)methyl)cyclopropoxy)me at 30 mg/kg, po administered as single dose by LC-MS analysis; format: ADME, organism-based; set-up: dose 30 mg/kg, route oral; conditions: in vivo; summary of the method: as §4
Liver [24] = assay: AUC (0 to 36 hrs) in CD-1 mouse liver assessed as (1-((2-amino-6-hydroxy-9H-purin-9-yl)methyl)cyclopropoxy)me at 30 mg/kg, po administered as single dose by LC-MS analysis; format: ADME, organism-based; set-up: time < 36 hr, dose 30 mg/kg, route oral; conditions: in vivo; summary of the method: as §4
Liver [25] = assay: AUC (0 to infinity) in CD-1 mouse liver assessed as (1-((2-amino-6-hydroxy-9H-purin-9-yl)methyl)cyclopropoxy)me at 30 mg/kg, po administered as single dose by LC-MS analysis; format: ADME, organism-based; set-up: time infinity, dose 30 mg/kg, route oral; conditions: in vivo; summary of the method: as §4
Liver [26] = assay: Half life in CD-1 mouse liver assessed as (1-((2-amino-6-hydroxy-9H-purin-9-yl)methyl)cyclopropoxy)me at 30 mg/kg, po administered as single dose by LC-MS analysis; format: ADME, organism-based; set-up: dose 30 mg/kg, route oral; conditions: in vivo; summary of the method: as §4
Liver [27] = assay: Tmax in CD-1 mouse liver assessed as di- and triphosphates of (1-((2-amino-6-hydroxy-9H-purin-9-yl)methyl)cyclopropoxy)me at 30 mg/kg, po administered as single dose by LC-MS analysis; format: ADME, organism-based; set-up: dose 30 mg/kg, route oral; conditions: in vivo; summary of the method: as §3
Liver [28] = assay: Cmax in CD-1 mouse liver assessed as di- and triphosphates of (1-((2-amino-6-hydroxy-9H-purin-9-yl)methyl)cyclopropoxy)me at 30 mg/kg, po administered as single dose by LC-MS analysis; format: ADME, organism-based; set-up: dose 30 mg/kg, route oral; conditions: in vivo; summary of the method: as §4
Liver [29] = assay: AUC (0 to 36 hrs) in CD-1 mouse liver assessed as di- and triphosphates of (1-((2-amino-6-hydroxy-9H-purin-9-yl)methyl)cyclopropoxy)me at 30 mg/kg, po administered as single dose by LC-MS analysis; format: ADME, organism-based; set-up: time < 36 hr, dose 30 mg/kg, route oral; conditions: in vivo; summary of the method: as §4
Liver [30] = assay: AUC (0 to infinity) in CD-1 mouse liver assessed as di- and triphosphates of (1-((2-amino-6-hydroxy-9H-purin-9-yl)methyl)cyclopropoxy)me at 30 mg/kg, po administered as single dose by LC-MS analysis; format: ADME, organism-based; set-up: time infinity, dose 30 mg/kg, route oral; conditions: in vivo; summary of the method: as §4
Liver [31] = assay: Half life in CD-1 mouse liver assessed as di- and triphosphates of (1-((2-amino-6-hydroxy-9H-purin-9-yl)methyl)cyclopropoxy)me at 30 mg/kg, po administered as single dose by LC-MS analysis; format: ADME, organism-based; set-up: dose 30 mg/kg, route oral; conditions: in vivo; summary of the method: as §4

With `Nc1nc(O)c2ncn(CC3(OCP(=O)(O)O)CC3)c2n1` [LB80317] the AUC (Homo sapiens [1]) was 285 ng·h/mL, the Cmax (Homo sapiens [2]) was 12 ng/mL and the Tmax (Homo sapiens [3]) was 6 h. It also gave a t1/2 (Homo sapiens [4]) of 53 h, an AUC (Homo sapiens [5]) of 433 ng·h/mL and a Cmax (Homo sapiens [6]) of 21 ng/mL. It also gave a Tmax (Homo sapiens [7]) of 8 h, a t1/2 (Homo sapiens [8]) of 62 h and an AUC (Homo sapiens [9]) of 1017 ng·h/mL. For the same compound, the Cmax (Homo sapiens [10]) was 49 ng/mL, the Tmax (Homo sapiens [11]) was 3 h and the t1/2 (Homo sapiens [12]) was 51 h. The AUC (Homo sapiens [13]) was 1449 ng·h/mL, the Cmax (Homo sapiens [14]) was 75 ng/mL and the Tmax (Homo sapiens [15]) was 4.5 h. For the same compound, the t1/2 (Homo sapiens [16]) was 45 h, the Tmax (Plasma [17]) was 4 h and the Cmax (Plasma [18]) was 0.6 µM. For the same compound, the AUC (Plasma [19]) was 6 µM·h, the AUC (Plasma [20]) was 6 µM·h and the t1/2 (Plasma [21]) was 8.6 h. For the same compound, the Tmax (Liver [22]) was 1 h, the Cmax (Liver [23]) was 243 µM and the AUC (Liver [24]) was 3069 µM·h. For the same compound, the AUC (Liver [25]) was 3353 µM·h, the t1/2 (Liver [26]) was 9.9 h and the Tmax (Liver [27]) was 1 h. It also gave a Cmax (Liver [28]) of 107 µM, an AUC (Liver [29]) of 1883 µM·h and an AUC (Liver [30]) of 2152 µM·h. The t1/2 (Liver [31]) was 8.3 h.
